Assay results: ChEMBL document CHEMBL4118104, “Design, Synthesis, and Evaluation of Orally Bioavailable Quinoline-Indole Derivatives as Innovative Multitarget-Directed Ligands: Promotion of Cell Proliferation in the Adult Murine Hippocampus for the Treatment of Alzheimer's Disease” (J Med Chem, 2018)
The source made the active and inactive calls. The calls are words filed in the database; no cut-off is given here.

Key:
[1] = Permeability of compound at 100 ug/ml after 10 hrs by PAMPA assay; type: ADME; details: read-out: permeability
[2] = Half life in Sprague-Dawley rat liver microsomes at 100 uM up to 180 mins by HPLC-UV analysis
[3] = Metabolic stability in Sprague-Dawley rat liver microsomes assessed as metabolic rate constant at 100 uM up to 180 mins by HPLC-UV analysis; details: 3 h
PC-12 [4] = assay: Induction of rat PC12 cell proliferation at 10 uM after 72 hrs by microscopic analysis; type: functional, cell-based
In short: (§1)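 Undifferentiated PC12 cells cultured 72 h with compound at 0.5–50 µM (images at 10 µM) or with NGF 50 ng/ml, then examined under a digital microscope.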

PC-12 [5] = assay: Induction of rat PC12 cell proliferation at 0.5 to 50 uM after 72 hrs by microscopic analysis; type: functional, cell-based; in short: as §1
SH-SY5Y = assay: Neuroprotective activity against t-BuOOH-induced oxidative stress in human SH-SY5Y cells assessed as inhibition ROS accumulation pre-incubated for 24 hrs before t-BuOOH challnge for 30 mins by DCFH-DA probe based fluorescence assay; type: functional, cell-based
In short: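 SH-SY5Y cells; test agents at 1–0.01 µM, oxidative stress induced by tert-butyl hydroperoxide; intracellular ROS read by DCFH-DA fluorescence; at least three independent experiments in sextuplicate; EC50 derived.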

PC-12 [6] = assay: Cytotoxicity against rat undifferentiated PC12 cells at 0.5 to 50 uM after 72 hrs by MTT assay; type: cell-based; details: pc-12, 72 h
Mus musculus [7] = assay: Toxicity in C57BL/6 mouse assessed as effect on water intake at 677 to 2000 mg/kg, ig measured continuously during first 4 hrs, intermittently for following 24 hrs and occasionally thereafter for 14 consecutive days; type: organism-based; details: in vivo, po
Mus musculus [8] = assay: Toxicity in C57BL/6 mouse assessed as abnormal behavior at 677 to 2000 mg/kg, ig measured continuously during first 4 hrs, intermittently for following 24 hrs and occasionally thereafter for 14 consecutive days; type: organism-based; details: in vivo, po
In short: (§2)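 Adult C57BL/6 mice, 12 weeks old, given single intragastric doses of 0, 677, 1333 or 2000 mg/kg (n = 6 per dose, 3 male and 3 female). Abnormal behaviour and deaths observed continuously for the first 4 h, intermittently over the next 24 h, then occasionally for 14 days to catch delayed effects.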

Mus musculus [9] = assay: Toxicity in C57BL/6 mouse assessed as macroscopic abnormalities of heart at 677 to 2000 mg/kg, ig after 14 consecutive days; type: organism-based; details: in vivo, po
Mus musculus [10] = assay: Induction of cell proliferation in C57BL/6 mouse hippocampal neurons in CA3 region assessed as BrdU-incorporation at 30 mg/kg, po administered via gavage for 7 days by immunohistochemical analysis (reference value: 1.5%); type: functional
In short: (§3)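 C57BL/6 mice, 12 weeks old, n = 6, individually housed beforehand without wheels. Compound gavaged 30 mg/kg/day for 7 days with daily IP BrdU 50 mg/kg; BrdU+ cells counted by immunohistochemistry per hippocampal volume; two-way ANOVA.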

Mus musculus [11] = assay: Induction of cell proliferation in C57BL/6 mouse hippocampal neurons in DG region assessed as BrdU-incorporation at 0.5 uL/hr, icv for 7 days by immunohistochemical analysis (reference value: 7.8%); type: functional
Mus musculus [12] = assay: Toxicity in C57BL/6 mouse assessed as mortality at 677 to 2000 mg/kg, ig measured continuously during first 4 hrs, intermittently for following 24 hrs and occasionally thereafter for 14 consecutive days; type: organism-based; details: in vivo, po; in short: as §2
Mus musculus [13] = assay: Toxicity in C57BL/6 mouse assessed as histological abnormalities of brain at 2000 mg/kg, ig after 14 consecutive days by hematoxylin/eosin dye-based microscopic analysis; type: organism-based; details: in vivo, po, 336 h
In short: (§4)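 Adult C57BL/6 mice, 12 weeks old, single intragastric doses of 0, 677, 1333 or 2000 mg/kg (n = 6 per dose, 3 male/3 female); behaviour and mortality observed over 14 days; liver, heart, lung and brain examined by HE staining at 2000 mg/kg.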

Mus musculus [14] = assay: Induction of cell proliferation in C57BL/6 mouse hippocampal neurons in CA3 region assessed as BrdU-incorporation at 0.5 uL/hr, icv for 7 days by immunohistochemical analysis (reference value: 1.4%); type: functional
Mus musculus [15] = assay: Induction of cell proliferation in C57BL/6 mouse hippocampal neurons in DG region assessed as BrdU-incorporation at 30 mg/kg, po administered via gavage for 7 days by immunohistochemical analysis (reference value: 2.2%); type: functional; in short: as §3
Mus musculus [16] = assay: Toxicity in C57BL/6 mouse assessed as histological abnormalities of lung at 2000 mg/kg, ig after 14 consecutive days by hematoxylin/eosin dye-based microscopic analysis; type: organism-based; details: in vivo, po, 336 h; in short: as §4
Mus musculus [17] = assay: Toxicity in C57BL/6 mouse assessed as macroscopic abnormalities of kidney at 677 to 2000 mg/kg, ig after 14 consecutive days; type: organism-based; details: in vivo, po
Mus musculus [18] = assay: Toxicity in C57BL/6 mouse assessed as macroscopic abnormalities of spleen at 677 to 2000 mg/kg, ig after 14 consecutive days; type: organism-based; details: in vivo, po
Mus musculus [19] = assay: Toxicity in C57BL/6 mouse assessed as effect on body weight at 677 to 2000 mg/kg, ig measured continuously during first 4 hrs, intermittently for following 24 hrs and occasionally thereafter for 14 consecutive days; type: organism-based; details: in vivo, po
Mus musculus [20] = assay: Toxicity in C57BL/6 mouse assessed as effect on food intake at 677 to 2000 mg/kg, ig measured continuously during first 4 hrs, intermittently for following 24 hrs and occasionally thereafter for 14 consecutive days; type: organism-based; details: in vivo, po
Mus musculus [21] = assay: Induction of cell proliferation in C57BL/6 mouse hippocampal neurons in CA1 region assessed as BrdU-incorporation at 0.5 uL/hr, icv for 7 days by immunohistochemical analysis (reference value: 3.2%); type: functional
Mus musculus [22] = assay: Toxicity in C57BL/6 mouse assessed as macroscopic abnormalities of lung at 677 to 2000 mg/kg, ig after 14 consecutive days; type: organism-based; details: in vivo, po, 336 h
Mus musculus [23] = assay: Induction of cell proliferation in C57BL/6 mouse hippocampal neurons in CA2 region assessed as BrdU-incorporation at 30 mg/kg, po administered via gavage for 7 days by immunohistochemical analysis (reference value: 2.4%); type: functional; in short: as §3
Mus musculus [24] = assay: Toxicity in C57BL/6 mouse assessed as macroscopic abnormalities of liver at 677 to 2000 mg/kg, ig after 14 consecutive days; type: organism-based; details: in vivo, po
Mus musculus [25] = assay: Toxicity in C57BL/6 mouse assessed as macroscopic abnormalities of intestine at 677 to 2000 mg/kg, ig after 14 consecutive days; type: organism-based; details: in vivo, po
Mus musculus [26] = assay: Toxicity in C57BL/6 mouse assessed as histological abnormalities of liver at 2000 mg/kg, ig after 14 consecutive days by hematoxylin/eosin dye-based microscopic analysis; type: organism-based; details: in vivo, po, 336 h; in short: as §4
Mus musculus [27] = assay: Induction of cell proliferation in C57BL/6 mouse hippocampal neurons in CA1 region assessed as BrdU-incorporation at 30 mg/kg, po administered via gavage for 7 days by immunohistochemical analysis (reference value: 2.3%); type: functional; in short: as §3
Mus musculus [28] = assay: Toxicity in C57BL/6 mouse assessed as histological abnormalities of heart at 2000 mg/kg, ig after 14 consecutive days by hematoxylin/eosin dye-based microscopic analysis; type: organism-based; details: in vivo, po; in short: as §4
Mus musculus [29] = assay: Toxicity in C57BL/6 mouse assessed as macroscopic abnormalities of stomach at 677 to 2000 mg/kg, ig after 14 consecutive days; type: organism-based; details: in vivo, po
Mus musculus [30] = assay: Induction of cell proliferation in C57BL/6 mouse hippocampal neurons in CA2 region assessed as BrdU-incorporation at 0.5 uL/hr, icv for 7 days by immunohistochemical analysis (reference value: 2.4%); type: functional

Oc1cccc2ccc(-c3cc4ccccc4[nH]3)nc12
Papp at 10 h, 100 ug/ml [1]: 8 ×10⁻⁶ cm/s

COc1cc2c(cc1OC)C(=O)C(CC1CCN(Cc3ccccc3)CC1)C2 (stereo not given) [DONEPEZIL]
half-life at 3 h, 100 µM ([2]; microsomes): 1.3 h | K [3]: 0.00889 min⁻¹

Oc1c(Cl)cc(Cl)c2ccc(-c3cc4cc(Cl)ccc4[nH]3)nc12
Activity (PC-12 [4]): Active | Activity (PC-12 [5]): Active

Oc1cccc2ccc(-c3cc4ccc5c(c4[nH]3)OCO5)nc12
EC50 (SH-SY5Y): 0.26 µM | Activity (PC-12 [6]): Non-Toxic | Papp at 10 h, 100 ug/ml [1]: 5.9 ×10⁻⁶ cm/s

Oc1ccc2[nH]c(-c3ccc4c(Cl)cc(Cl)c(O)c4n3)cc2c1
EC50 (SH-SY5Y): 0.1 µM | Activity (PC-12 [6]): Non-Toxic | Papp at 10 h, 100 ug/ml [1]: 10.2 ×10⁻⁶ cm/s

Oc1c(Cl)cc(Cl)c2ccc(-c3cc4ccccc4[nH]3)nc12
Activity (PC-12 [5]): inactive | Papp at 10 h, 100 ug/ml [1]: 6.6 ×10⁻⁶ cm/s

COc1cc2cc(-c3ccc4cccc(O)c4n3)[nH]c2cc1OC
Papp at 10 h, 100 ug/ml [1]: 5.2 ×10⁻⁶ cm/s

COc1cc2[nH]c(-c3ccc4cccc(O)c4n3)cc2cc1O
Papp at 10 h, 100 ug/ml [1]: 12.1 ×10⁻⁶ cm/s

Oc1cccc2ccc(-c3cc4cc(F)ccc4[nH]3)nc12
Papp at 10 h, 100 ug/ml [1]: 10.6 ×10⁻⁶ cm/s

Cl.Oc1c(Cl)cc(Cl)c2ccc(-c3cc4cc(Cl)ccc4[nH]3)nc12
Activity (Mus musculus [7]): Non-Toxic | Activity (Mus musculus [8]): Non-Toxic | Activity (Mus musculus [9]): Non-Toxic | Activity (Mus musculus [10]): 4.7% | Activity (Mus musculus [11]): 28.5% | Activity (Mus musculus [12]): Non-Toxic | Activity (Mus musculus [13]): Non-Toxic | half-life at 3 h, 100 µM ([2]; liver microsomes): 3.26 h | Activity (Mus musculus [14]): 20.3% | Activity (Mus musculus [15]): 4.4% | Activity (Mus musculus [16]): Non-Toxic | Activity (Mus musculus [17]): Non-Toxic | Activity (Mus musculus [18]): Non-Toxic | Activity (Mus musculus [19]): Non-Toxic | Activity (Mus musculus [20]): Non-Toxic | Activity (Mus musculus [21]): 15.3% | Activity (Mus musculus [22]): Non-Toxic | Activity (Mus musculus [23]): 5.1% | K [3]: 0.00354 min⁻¹ | Activity (Mus musculus [24]): Non-Toxic | Activity (Mus musculus [25]): Non-Toxic | Activity (Mus musculus [26]): Non-Toxic | Activity (Mus musculus [27]): 4.8% | Activity (Mus musculus [28]): Non-Toxic | Activity (Mus musculus [29]): Non-Toxic | Activity (Mus musculus [30]): 18.1%

COc1cc2[nH]c(-c3ccc4c(Cl)cc(Cl)c(O)c4n3)cc2cc1O
Activity (PC-12 [5]): inactive | Papp at 10 h, 100 ug/ml [1]: 8.4 ×10⁻⁶ cm/s

C[C@]12CC[C@H]3[C@@H](CCC4=CC(=O)CC[C@@]43C)[C@@H]1CC[C@@H]2O [TESTOSTERONE]
K [3]: 0.3132 min⁻¹
